# According to ChEMBL document CHEMBL1154735, “A strategy to minimize reactive metabolite formation: discovery of (S)-4-(1-cyclopropyl-2-methoxyethyl)-6-[6-(difluoromethoxy)-2,5-dimethylpyridin-3-ylamino]-5-oxo-4,5-dihydropyrazine-2-carbonitrile as a potent, orally bioavailable corticotropin-releasing factor-1 receptor antagonist” (J Med Chem, 2009):
# Experiments:
# [1] = biological target: T1, Corticotropin-releasing factor receptor 1 (Rattus norvegicus, UniProt P35353); assay: Displacement of [125I]Tyr-o-CRF from CRF1 receptor in rat frontal cortex homogenate by binding titration assay; type: tissue-based
# T1 sequence (P35353 whole entry): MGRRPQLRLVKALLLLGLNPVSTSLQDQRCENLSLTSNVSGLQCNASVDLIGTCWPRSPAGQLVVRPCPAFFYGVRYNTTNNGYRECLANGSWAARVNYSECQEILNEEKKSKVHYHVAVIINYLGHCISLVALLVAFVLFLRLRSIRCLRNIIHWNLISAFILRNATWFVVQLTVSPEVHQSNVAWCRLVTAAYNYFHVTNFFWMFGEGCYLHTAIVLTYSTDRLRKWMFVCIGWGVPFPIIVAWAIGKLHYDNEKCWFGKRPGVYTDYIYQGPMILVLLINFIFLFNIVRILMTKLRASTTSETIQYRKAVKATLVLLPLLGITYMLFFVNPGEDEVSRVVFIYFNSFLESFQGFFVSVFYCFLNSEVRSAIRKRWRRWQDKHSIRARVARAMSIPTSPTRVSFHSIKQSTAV
# [2] = Metabolic stability in rat liver microsomes assessed as compound remaining at 3 uM after 10 mins by HPLC/UV/MS analysis; type: ADME, Microsome; details: read-out: Stability
# Method in brief: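 Pooled human or rat liver microsomes (1 mg/mL protein) with 3 μM compound and 1.3 mM NADPH in 100 mM sodium phosphate pH 7.4 at 37 °C; final 0.015% DMSO, 0.985% acetonitrile; stopped at 0 and 10 min, percent remaining by LC/MS/MS.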
# [3] = Half life in Sprague-Dawley rat at 2 mg/kg, iv by LC/MS/MS analysis; type: ADME, organism-based; set-up: dose 2 mg/kg, route intravenous; details: in vivo
# [4] = AUC in Sprague-Dawley rat at 10 mg/kg, po dosed as aqueous suspension of 1% polysorbate 80 in 0.5% methylcellulose after 0.25 to 24 hrs by LC/MS/MS analysis; type: ADME, organism-based; set-up: time upper 24 hr, time lower 0.25 hr, dose 10 mg/kg, route oral; details: in vivo
# [5] = Cmax in Sprague-Dawley rat at 10 mg/kg, po dosed as aqueous suspension of 1% polysorbate 80 in 0.5% methylcellulose after 2 to 4 hrs by LC/MS/MS analysis; type: ADME, organism-based; set-up: dose 10 mg/kg, route oral; details: in vivo
# [6] = Oral bioavailability in Sprague-Dawley rat at 10 mg/kg dosed as aqueous suspension of 1% polysorbate 80 in 0.5% methylcellulose after 0.25 to 24 hrs by LC/MS/MS analysis; type: ADME, organism-based; details: in vivo
# [7] = Cmax in Sprague-Dawley rat at 10 mg/kg, po dosed as aqueous suspension of Labrafil M 1944CS/DMAC/polysorbate 80, 85:10:5 (v/v) after 2 to 4 hrs by LC/MS/MS analysis; type: ADME, organism-based; set-up: dose 10 mg/kg, route oral; details: in vivo
# [8] = Aqueous solubility at pH 1; type: physicochemical
# [9] = Dissociation constant, pKa by spectrophotometric titration method; type: physicochemical
# Method in brief: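 Spectrophotometric titration over pH 2–11 in varying acetonitrile/water mixtures, extrapolated to 0% cosolvent.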
# [10] = Metabolic stability in NADPH-fortified human liver microsomes assessed as parent compound remaining at 10 uM after 30 mins by HPLC/UV/MS analysis; type: ADME, Microsome; details: read-out: Stability
# Method in brief: (§1)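 Pooled rat or human liver microsomes 1 mg/mL, 10 μM substrate, 100 mM potassium phosphate pH 7.4, 37 °C, started with NADPH-regenerating system (1.3 mM NADP+, 3.3 mM glucose-6-phosphate, 3.3 mM MgCl2, 0.5 U/mL G6PDH); GSH 5 mM in trapping runs. Sampled 0 and 30 min, acetonitrile quench; abundance as UV peak area (330–340 nm) fraction of all drug-related components by HPLC/UV/MS.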
# [11] = tested on: Liver microsomes; assay: Metabolic stability in NADPH-fortified human liver microsomes assessed as pyrazinone oxidation metabolite formation at 10 uM after 30 mins by HPLC/UV/MS analysis; type: ADME, Microsome; details: 0.5 h; method in brief: as §1
# [12] = Metabolic stability in NADPH-fortified rat liver microsomes assessed as parent compound remaining at 10 uM after 30 mins by HPLC/UV/MS analysis; type: ADME, Microsome; details: read-out: Stability; method in brief: as §1
# [13] = Fraction unbound in human serum after 3 to 7 hrs by equilibrium dialysis; type: ADME, cell-free
# Method in brief: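 Human serum spiked with compound, equilibrium-dialysed against isotonic phosphate buffer for 3 or 7 h (depending on system) at 37 °C; both sides measured by LC/MS/MS, unbound fraction as buffer/serum concentration ratio.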
# [14] = Drug metabolism in bile duct cannulated Sprague-Dawley rat assessed as unchanged parent drug remaining in bile at 20 mg/kg, po after 24 hrs by HPLC/UV/MS analysis; type: ADME, organism-based; set-up: dose 20 mg/kg, route oral; details: read-out: Activity
# Method in brief: (§2)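 Male Sprague–Dawley bile duct cannulated rats (n = 3) dosed orally at 20 mg/kg in PEG/ethanol 90:10; vehicle-dosed controls (n = 3). Bile and urine pooled over 0–24 h, acetonitrile-precipitated and profiled by HPLC/UV/MS (Hydro-RP column, PDA 200–550 nm, positive-ion full and data-dependent scans).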
# [15] = Drug metabolism in bile duct cannulated Sprague-Dawley rat assessed as GSH adduct formation in urine at 20 mg/kg, po after 24 hrs by HPLC/UV/MS analysis; type: ADME, organism-based; set-up: dose 20 mg/kg, route oral; details: in vivo; method in brief: as §2
# [16] = tested on: Rattus norvegicus; assay: Total plasma concentration in Sprague-Dawley rat at 1 mg/kg, po after 1 to 3 hrs by LC/MS/MS analysis; type: ADME, organism-based; set-up: dose 1 mg/kg, route oral; details: in vivo
# [17] = tested on: Rattus norvegicus; assay: Total plasma concentration in Sprague-Dawley rat at 1.8 mg/kg, po after 1 to 3 hrs by LC/MS/MS analysis; type: ADME, organism-based; set-up: dose 1.8 mg/kg, route oral; details: in vivo
# [18] = tested on: Rattus norvegicus; assay: Total plasma concentration in Sprague-Dawley rat at 3 mg/kg, po after 1 to 3 hrs by LC/MS/MS analysis; type: ADME, organism-based; set-up: dose 3 mg/kg, route oral; details: in vivo
# [19] = tested on: Rattus norvegicus; assay: Plasma free concentration in Sprague-Dawley rat at 0.56 mg/kg, po after 1 to 3 hrs by LC/MS/MS analysis; type: ADME, organism-based; set-up: dose 0.56 mg/kg, route oral; details: in vivo
# [20] = tested on: Rattus norvegicus; assay: Plasma free concentration in Sprague-Dawley rat at 1.8 mg/kg, po after 1 to 3 hrs by LC/MS/MS analysis; type: ADME, organism-based; set-up: dose 1.8 mg/kg, route oral; details: in vivo
# [21] = tested on: Rattus norvegicus; assay: Ex vivo receptor occupancy of CRF1 receptor in Sprague-Dawley rat brain parietal assessed as inhibition of [125I]sauvagine binding at 0.56 mg/kg, po after 90 mins by autoradiography; type: functional; details: 1.5 h
# [22] = tested on: Rattus norvegicus; assay: Ex vivo receptor occupancy of CRF1 receptor in Sprague-Dawley rat brain parietal assessed as inhibition of [125I]sauvagine binding at 1.8 mg/kg, po after 90 mins by autoradiography; type: functional; details: 1.5 h
# [23] = Half life in Beagle dog at 2 mg/kg, iv by LC/MS/MS analysis; type: ADME, organism-based, Canis lupus familiaris; set-up: dose 2 mg/kg, route intravenous; details: in vivo
# Method in brief: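 Male beagle dogs (n = 4), 2 mg/kg iv in propylene glycol:ethanol 90:10 (v/v), 1 mL/kg infused over 5 min at 0.2 mL/kg/min; femoral vein blood at 0.17–24 h; plasma frozen at –20 °C, analysed by LC/MS/MS.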
# [24] = AUC in Beagle dog at 2 mg/kg, po dosed as […] after 0.25 to 24 hrs by LC/MS/MS analysis; type: ADME, organism-based, Canis lupus familiaris; set-up: time upper 24 hr, time lower 0.25 hr, dose 2 mg/kg, route oral; details: in vivo
# [25] = tested on: Rattus norvegicus; assay: Toxicity in Sprague-Dawley rat at 60 mg/kg after 2 weeks; type: organism-based; set-up: dose 60 mg/kg; details: in vivo, 336 h
# [26] = tested on: Rattus norvegicus; assay: Toxicity in Sprague-Dawley rat at 175 mg/kg after 2 weeks; type: organism-based; set-up: dose 175 mg/kg; details: in vivo, 336 h
structure (smiles),measurement,setting,value
COC[C@H](C1CC1)n1cc(C#N)nc(Nc2cc(C)c(OC(F)F)nc2C)c1=O,IC50,[1],0.86 nM
same,"remaining at 10 min, 3 µM",[2],70%
same,half-life,[3],9.3 h
same,AUC,[4],4.1 µM·h
same,Cmax,[5],860 nM
same,bioavailability,[6],31%
same,Cmax,[7],1600 nM
same,solubility,[8],3 µg/mL
same,pKa,[9],< 2
same,"remaining at 0.5 h, 10 µM",[10],56%
same,Activity,[11],< 1%
same,"remaining at 0.5 h, 10 µM",[12],82%
same,fraction unbound,[13],0.035
same,dose excreted at 24 h,[14],3%
same,Activity,[15],0.1%
same,concentration,[16],45 nM
same,concentration,[17],83 nM
same,concentration,[18],140 nM
same,Cp(f),[19],0.84 nM
same,Cp(f),[20],2.9 nM
same,inhibition in vivo at 0.56 mg/kg,[21],39%
same,inhibition in vivo at 1.8 mg/kg,[22],71%
same,half-life,[23],30 h
same,AUC,[24],7.6 µM·h
same,Activity,[25],Non-toxic
same,Activity,[26],Non-toxic
